Hit rate of the full screen: of about 360,000 compounds, about 950 (0.26%) were called active. Many of the other results were omitted from the sample, so actives are more common in it than they were. Unmarked numbers belong to inactive results.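 Rule for the calls: active = inhibition above a per-plate limit, mean inhibition of low control wells plus 3 SD (cut at about 25% in these data); inactive = the rest.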
molecular target: ADP-ribosylation factor GTPase-activating protein 1 (Rattus norvegicus) (UniProt Q62848); experiment: inhibitors of rat ARFGAP1 GAP activity, primary screen, biochemical, fluorescence polarization, GDP tracer (AID 651572); conditions: Arfgap1-stimulated ARF1 GTP hydrolysis, GDP FP detection; at 16.5 µM; hits give high values;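 note: 0% = DMSO wells with enzyme and 100% = wells lacking Arfgap1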
Sequence (Q62848 1-136 limits assumed): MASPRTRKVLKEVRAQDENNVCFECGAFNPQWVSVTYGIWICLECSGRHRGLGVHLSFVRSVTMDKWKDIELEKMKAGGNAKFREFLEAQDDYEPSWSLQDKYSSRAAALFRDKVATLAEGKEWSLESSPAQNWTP
Outline: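 Repeats: one replicate per compound; assay system: rat Arfgap1 catalytic domain, aa 1-136; times: enzyme reaction 120 min at 25 °C after 20 min preincubation; detection: FP of antibody-bound GDP Alexa 633 tracer, ex 620/em 688 nm; benchmarks: high control wells lacking Arfgap1, low control full reaction with DMSO; reagent: human ARF1(Δ1-17)-GTP substrate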

In order of rising inhibition:
1. Nc1ncnc2c1ncn2[C@@H]1O[C@H](C(=O)N[C@@H](CCc2ccccc2)C(=O)NCC(=O)N2CCOCC2)[C@@H](O)[C@H]1O  -17.3%
2. COc1ccccc1OCC(=O)OCc1cc(-c2ccco2)on1  -14.7%
3. CCCCCCCCN1C(=O)[C@@H](CC(=O)N2CCN(C(=O)OCC)CC2)C[C@@]2(C(=O)OC)C1=C[C@H](C1CCCC1)O[C@@H]2C  -12.9%
4. Cc1ccc(NC(=O)N2c3ccccc3SC2c2ccco2)c(C)c1 (stereo not given)  -11.2%
5. O=C(O)Cn1cnc2c(NCc3ccccc3)ncnc21  -10.7%
6. COc1cccc(-c2cc(CNC(=O)[C@@H](Cc3ccccc3)NC(=O)[C@H]3O[C@@H](n4cnc(C(N)=O)n4)[C@H](O)[C@@H]3O)no2)c1  -9.08%
7. CC(=O)C1=C(C)N(Cc2ccc(Cl)cc2)C(=S)NC1c1ccc(F)cc1 (stereo not given)  -8.75%
8. COc1ccc(/C=C/C(=O)OCC(=O)NC2CCCCCC2)cc1OC  -8.52%
9. Cc1nnc(SCCCn2c(N3CCCCC3)nc3c2c(=O)[nH]c(=O)n3C)s1  -8.33%
10. CC(C)(C)n1nc(C2CC2)c(Br)c1NC(=O)c1ccccc1F  -8.2%
11. Cc1cc(Br)cn2c(Cc3ccccc3C(F)(F)F)c(-c3ccc(C#N)cc3)nc12  -8.18%
12. COc1ccc(NC(=O)c2ccc(C#CC(C)(C)O)cc2)cc1  -7.91%
13. COC(=O)C1=C(C)N(Cc2cccc(C(F)(F)F)c2)C(=NCc2ccccc2)NC1c1ccc(Cl)cc1 (stereo not given)  -7.39%
14. CC1(C)Cc2nc3sc4c(SCC(=O)NC(c5ccccc5)c5ccccc5)ncnc4c3cc2CO1  -6.88%
15. COC(=O)c1cc2c(c3c4cc(F)ccc4n(S(=O)(=O)c4ccccc4)c13)C(=O)N(Cc1ccccc1OC)C2  -6.31%
16. C#CCN([C@@H](C)C(=O)OCC)S(=O)(=O)c1ccc(Br)cc1F  -5.91%
17. CCSc1ccccc1C(=O)NCc1ccc(OC)cc1  -5.39%
18. CC(=O)Nc1ccc(S(=O)(=O)Nc2nccc(/C=C/c3ccccc3F)n2)cc1  -5.08%
19. O=C(O)c1ccc(S(=O)(=O)N2CCOCC2)o1  -3.82%
20. CCNS(=O)(=O)c1ccc(NC(=O)c2cncc(Br)c2)cc1  -3.5%
21. Cc1nc(NC(=O)C(C)(C)C)sc1[N+](=O)[O-]  -3.35%
22. Cn1c(=O)[nH]c(=O)c2c1nc(N1CCN(C(c3ccccc3)c3ccccc3)CC1)n2CCO  -3.12%
23. COC(=O)Cc1nnn2c1[C@H](C)[C@@H](OC)c1cc(Br)ccc1-2  -3.05%
24. N#Cc1ccc(OCCCN2CCC(C(O)(c3ccccc3)c3ccccc3)CC2)c(F)c1  -2.6%
25. CN(CC(=O)Nc1cccc(F)c1)C(=O)CC1CCCC1  -2.56%
26. CN1CCCCC(NC(=O)C(C)(C)C)C1=O (stereo not given)  -2.4%
27. O=C(NCc1ccccc1)[C@H]1CCCN1C(=O)[C@H]1CCCN1C(=O)N1CCOCC1  -1.77%
28. COc1ccc(CNC(=O)C(C)NCc2ccccc2Cl)cc1 (stereo not given)  -1.63%
29. Cc1ccc(-n2ncc3c(=O)n(-c4ccc(C)c(C)c4)c(-c4ccco4)nc32)cc1  -1.3%
30. CCOC(=O)CNC(=O)N(C)[C@H]1C[C@H]2c3[nH]c4c(-c5ccc6c(c5)OCO6)cccc4c3CCN2C(=O)[C@H]1[C@H](C)O  -1.05%
31. CN1C(=O)C2CC(O)C(SC3CC4C(=O)N(C)C(=O)C4CC3O)CC2C1=O (stereo not given)  -0.39%
32. COC(=O)C1=C(C)N(Cc2ccc(F)cc2)C(=S)NC1c1cccc(Cl)c1 (stereo not given)  0.22%
33. O=S1(=O)c2c(cccc2N2CCCCC2)O[C@H](COCc2ccccc2)CN1C1CC1  0.4%
34. Cc1ccc(C)c(CN2CCC(CNC(=O)C3CCCN(c4ncnc5c4nc4n5CCCCC4)C3)CC2)c1 (stereo not given)  1.05%
35. CCOC(=O)/C=C/c1ccccc1O  1.41%
36. CC(C)CNc1cccc2c1S(=O)(=O)N[C@H](C)CO2  1.59%
37. Cc1cc(N2CCN(C(=O)OC(C)(C)C)C[C@H]2C)ccc1N1CCN(Cc2ccccc2)[C@H](C)C1  1.76%
38. COc1ccccc1CCn1cnc(-c2ccccc2)c1C(C)C  2.03%
39. CC(C)[C@@H](C)/C=C/[C@@H](C)[C@H]1CC[C@@H]2[C@]1(C)CCC1[C@]23C=C[C@]2(C[C@@H](O)CC[C@]12C)N(c1ccc([N+](=O)[O-])cn1)O3 (stereo not given in full)  2.09%
40. CC(C)C[C@H](NC(=O)CC1CCCC1)C(=O)N1CCC[C@H]1C(=O)NCc1ccccc1  2.12%
41. COC(=O)c1c(-c2ccc(OC)cc2)c2c(c3c4ccccc4n(S(=O)(=O)c4ccc(C)cc4)c13)C(=O)N(C)C2  2.2%
42. Cc1cc(S(=O)(=O)N2CCOCC2)ccc1OCC(=O)Nc1cccc(C(F)(F)F)c1  2.22%
43. CCc1c(-c2ccccc2OC)ncn1CCc1ccccc1OC  2.34%
44. CCOc1ccc(C(=O)Nc2cccc(SC)c2)cc1  2.92%
45. Nc1ncnc2c1ncn2C1OC(CO)CC1O (stereo not given)  3.3%
46. COc1ccccc1OCc1nnc(SCC(N)=O)n1-c1ccccc1  3.32%
47. CCCCCCCCN1C(=O)[C@@H](CC(=O)NCCCC)C[C@@]2(C(=O)OC)C1=C[C@H](C(C)(C)C)O[C@@H]2C  3.82%
48. COC(=O)[C@H](CC(C)C)NS(=O)(=O)c1c(F)cccc1F  4.12%
49. COc1ccccc1Cc1c(-c2ccc(F)cc2)nc2ccc(C)cn12  4.94%
50. O=C(O)c1ccc(COc2c(F)c(F)cc(F)c2F)o1  5.24%
51. CC1CCN(C(=O)c2ncn3c2C(=O)N[C@@H](C)C3)CC1  5.31%
52. CCOC(=O)C1=C(C(=O)OCC)C2N(Cc3ccc(C#N)cc3)c3ccccc3[C@@]23C[C@@H](C(=O)OC)N(S(=O)(=O)c2ccc(F)cc2)C3=N1 (stereo not given in full)  6.03%
53. COc1ccc(C(O)c2nc(-c3ccc(OC)nc3)cs2)cc1 (stereo not given)  6.07%
54. O=c1[nH]c(-c2ccccc2)cn1C1CCN(Cc2ccc(-c3nc4ccc(F)cc4nc3-c3ccccc3)cc2)CC1  6.41%
55. COC(=O)CCc1sc(Nc2ccc(Br)cc2)nc1-c1ccc(OC)cc1  7.69%
56. COC(=O)CSc1ncnc2c1cnn2-c1ccc(C)cc1C  8%
57. COCc1[nH]nc2c1C(c1ccccc1)N(c1ccccc1)C2=O (stereo not given)  8.17%
58. COC(=O)C1=C(C)N(Cc2ccc(C(F)(F)F)cc2)C(=NCc2ccccc2)NC1c1ccccc1C(F)(F)F (stereo not given)  9.08%
59. COc1ccc(CCNC(=O)CCC(=O)NC2CCCCC2)cc1OC  9.15%
60. Oc1cccc2ccc(/C=C/c3ccc(Br)s3)nc12  9.22%
61. COC(=O)C1=C(C)N(Cc2ccc(C(F)(F)F)cc2)C(=NCc2ccc(C(F)(F)F)cc2)NC1c1cccc(Cl)c1 (stereo not given)  9.23%
62. NC(c1csc(NC(=O)Nc2cccc(C(F)(F)F)c2)n1)C1CCCCC1 (stereo not given)  10.7%
63. O=C(NCc1ccccc1)[C@H]1CCCN1C(=O)[C@@H]1CCCN1C(=O)c1ccc(Cl)cc1Cl  11.1%
64. COC(=O)[C@]12C[C@H](CC(=O)N3CCN(C(=O)C4CC4)CC3)C(=O)N(Cc3ccc4c(c3)OCO4)C1=C[C@H](C(C)(C)C)O[C@@H]2C  11.2%
65. CCCN(CC(=O)Nc1ccccc1C)C(=O)c1ccc2[nH]c3c(c2c1)CC(C)CC3 (stereo not given)  11.3%
66. COc1ccc(CC(N)c2csc(NC(=O)Nc3ccc(C(C)C)cc3)n2)cc1 (stereo not given)  16%
67. Cc1[nH]c2ccccc2c1CC(=O)Nc1ccc(Nc2cccnc2)c(-c2cccc(Cl)c2)c1  16.8%
68. CCCc1nc2oc3c(OCC)ncnc3c2c2c1COC(C)(C)C2  16.9%
69. O=C(N[C@H](Cc1ccccc1)C(=O)N1CCCN(Cc2cccs2)CC1)[C@H]1O[C@@H](n2ccc(=O)[nH]c2=O)[C@H](O)[C@@H]1O  17.7%
70. CC(=O)C1=C(C)N(Cc2ccccc2)C(=S)NC1c1cccc(Br)c1 (stereo not given)  20.9%

For COc1ccc(CNC(=O)C(Cc2ccccc2)n2cccc2)cc1 (stereo not given), the inhibition was 33.6% (active).
For COC(=O)c1cc2c(c3c4ccccc4n(S(=O)(=O)c4cccc(C)c4)c13)C(=O)N(Cc1ccccc1)C2, the inhibition was 46.8% (active).
For COc1ccc(/C=C2\SC(=S)N(CCCC(=O)NC3CCCC3)C2=O)cc1OC, the inhibition was 25.1% (active).
For COc1ccc(-c2csc(Nc3ccc(O)cc3)n2)cc1, the inhibition was 24.8% (active).
Nc1ccc(S(=O)(=O)Nc2nccc(/C=C/c3ccc(Br)s3)n2)cc1 was tested, and the inhibition was 33.6% (active).
With CC1CCc2[nH]c3ccc(C(=O)N(C)CC(=O)Nc4cccc(F)c4)cc3c2C1 (stereo not given) the inhibition was 28% (active).
COc1ccccc1OCC(=O)OCn1c(SC)nnc(C)c1=O was tested, and the inhibition was 25.6% (active).
Cc1ccc(NC(=O)c2ccc(Oc3ncccn3)cc2)cc1 was tested, and the inhibition was 25.6% (active).
For CC(C)CCSc1ncnc2c1oc1nc3c(cc12)COC(C)(C)C3, the inhibition was 28.1% (active).
With O=C(O)CCn1cc(/C=C/C(=O)c2ccc(Cl)cc2)c(-c2cccc(Br)c2)n1 the inhibition was 26.5% (active).
With O=C(O)CSCc1ccc(C(=O)O)o1 the inhibition was 25.2% (active).
For CCNS(=O)(=O)c1ccc(NC(=O)Nc2cccc(C(F)(F)F)c2)cc1, the inhibition was 28.9% (active).
Cc1ccc(-n2ncc3c2ncn2nc(-c4ccco4)nc32)c(C)c1 was tested, and the inhibition was 44.3% (active).
With Cn1c(=O)[nH]c(=O)c2c1nc(N1CCN(CCO)CC1)n2CCSc1nc2ccccc2s1 the inhibition was 38.1% (active).
In the case of COc1ccc(C(N)c2csc(NC(=O)Nc3cccc(C(F)(F)F)c3)n2)cc1 (stereo not given), the inhibition is reported as 26.1% (active).

From PubChem BioAssay AID651572 (The Scripps Research Institute Molecular Screening Center, 2012)
